Reference: BindingDB's records for doi:10.1021/jm0309203 (University of Bath, 2003)

Legend:
[1] = target: Mu-type opioid receptor (Homo sapiens, UniProt P35372); assay: Binding affinity against cloned human Opioid receptor mu 1 transfected into chinese hamster ovary cells using [3H]DAMGO as radioligand
Outline: (§1)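 Competition binding in CHO cells transfected with cloned human opioid receptors, using [3H]DAMGO (μ), [3H]Cl-DPDPE (δ) and [3H]U69,593 (κ) as displaced radioligands. Hill slopes were examined. Data are averages of two experiments, each run in triplicate.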

[2] = target: Delta-type opioid receptor (Homo sapiens, UniProt P41143); assay: Binding affinity against cloned human Opioid receptor delta 1 transfected into chinese hamster ovary cells using [3H]Cl-DPDPE as radioligand; outline: as §1
Delta-type opioid receptor, sequence (P41143 whole entry): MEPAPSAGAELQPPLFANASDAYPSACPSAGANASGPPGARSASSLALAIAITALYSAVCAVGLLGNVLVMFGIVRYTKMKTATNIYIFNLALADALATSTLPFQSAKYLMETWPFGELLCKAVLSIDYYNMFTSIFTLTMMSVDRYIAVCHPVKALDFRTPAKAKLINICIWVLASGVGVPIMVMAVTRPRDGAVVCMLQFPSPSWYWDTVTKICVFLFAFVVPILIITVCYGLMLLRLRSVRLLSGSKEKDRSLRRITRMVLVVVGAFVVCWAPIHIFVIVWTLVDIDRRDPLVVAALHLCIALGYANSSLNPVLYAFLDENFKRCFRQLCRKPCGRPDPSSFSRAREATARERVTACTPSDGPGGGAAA

Mu-type opioid receptor, sequence (P35372 whole entry): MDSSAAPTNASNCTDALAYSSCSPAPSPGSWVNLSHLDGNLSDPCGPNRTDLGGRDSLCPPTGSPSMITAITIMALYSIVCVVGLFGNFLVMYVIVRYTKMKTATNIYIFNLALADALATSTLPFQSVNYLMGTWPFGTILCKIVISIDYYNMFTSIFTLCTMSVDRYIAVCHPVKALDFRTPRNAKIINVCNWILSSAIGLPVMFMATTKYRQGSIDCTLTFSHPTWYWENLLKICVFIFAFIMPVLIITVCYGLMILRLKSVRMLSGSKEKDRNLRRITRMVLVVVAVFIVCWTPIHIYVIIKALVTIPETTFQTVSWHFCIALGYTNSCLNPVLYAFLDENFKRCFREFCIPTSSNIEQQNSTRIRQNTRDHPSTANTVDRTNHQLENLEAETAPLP

| Compound | Ki [1] [nM] | Ki [2] [nM] |
| --- | --- | --- |
| NC(=Nc1ccc2[nH]c3c(c2c1)C[C@@]1(O)C2Cc4ccc(O)c5c4[C@@]1(CCN2CC1CC1)[C@H]3O5)NCc1ccccc1 [7-benzylamino(imino)methylamino-22-cyclopropylmethyl-14-oxa-11,22-diazaheptacyclo[13.9.1.01,13.02,21.04,12.05,10.019,25]pentacosa-4(12),5(10),6,8,15,17,19(25)-heptaene-2,16-diol] | 10 | – |
| CCCNC(=Nc1ccc2[nH]c3c(c2c1)C[C@@]1(O)C2Cc4ccc(O)c5c4[C@@]1(CCN2CC1CC1)[C@H]3O5)NCC1CC1 [22-cyclopropylmethyl-7-cyclopropylmethylamino(propylimino)methylamino-14-oxa-11,22-diazaheptacyclo[13.9.1.01,13.02,21.04,12.05,10.019,25]pentacosa-4(12),5(10),6,8,15,17,19(25)-heptaene-2,16-diol] | – | 15 |
